From PubChem BioAssay
CHRM5 agonist – agonists of human muscarinic M5 receptor (CHRM5) | P08912 | activation, % at 3 µM | CHO-K1 hM5 cells, Fluo-8 calcium fluorescence; 0% DMSO wells, 100% maximal acetylcholine response | AID 624037 | actives 0.19% (n = 360,000);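 active = activation above the run's mean over test compounds plus 3 SD, cut at about 23% in these data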;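 note: signal is peak over basal fluorescence ratio across the kinetic read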
Target sequence (P08912 whole entry, looked up): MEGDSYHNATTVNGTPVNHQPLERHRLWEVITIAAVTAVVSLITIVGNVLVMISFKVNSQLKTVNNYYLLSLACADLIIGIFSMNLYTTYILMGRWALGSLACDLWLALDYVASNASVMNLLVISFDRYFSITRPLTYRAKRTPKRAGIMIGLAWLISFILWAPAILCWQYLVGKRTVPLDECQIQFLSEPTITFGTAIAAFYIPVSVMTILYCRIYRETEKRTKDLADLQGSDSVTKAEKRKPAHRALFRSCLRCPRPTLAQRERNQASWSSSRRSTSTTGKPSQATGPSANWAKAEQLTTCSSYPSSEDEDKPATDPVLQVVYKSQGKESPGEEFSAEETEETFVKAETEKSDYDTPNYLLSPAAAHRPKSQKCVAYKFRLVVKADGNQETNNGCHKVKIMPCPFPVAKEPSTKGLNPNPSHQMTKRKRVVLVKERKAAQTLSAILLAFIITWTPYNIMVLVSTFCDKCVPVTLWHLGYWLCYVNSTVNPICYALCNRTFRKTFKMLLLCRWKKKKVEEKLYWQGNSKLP
M5 PAM – potentiates acetylcholine response at human M5 receptor | actives 0.3% (n = 360,000) | activation, % at 3 µM | CHO-K1 hM5, Fluo-8 calcium, ACh EC20 PAM; 0% = ACh EC20, 100% = ACh EC100 | AID 624038;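 active = activation above the run cutoff, the mean activation of all test compounds plus 3 SD, cut at about 18% in these data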
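Replicates: One well per compound, no replicates | System: Human M5 receptor in CHO-K1 cells | Benchmarks: Low control EC20 acetylcholine (0%), high control EC100 acetylcholine (100%) | Probe or stimulus: Acetylcholine, EC20 level | Times: Fluo-8 loading 80 min at 37 °C plus 30 min room temperature | Signal: Intracellular calcium via Fluo-8 fluorescence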
M4 antag – antagonists of human muscarinic M4 receptor (CHRM4); P08173; CHO-hM4 cells, ACh EC80, Fluo-8 calcium fluorescence; inhibition, % at 3 µM; actives 0.73% (n = 360,000);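 active = inhibition above its plate's cutoff, the mean inhibition of sample wells plus 3 SD, cut at about 27% in these data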;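 note: 0% = acetylcholine EC80 with DMSO and 100% = DMSO without agonist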
M4 ag – agonists of human muscarinic M4 receptor (CHRM4); P08173; actives 0.14% (n = 360,000); CHO-K1 hM4/Gqi5, Fluo-8 calcium fluorescence; vehicle 0%, full acetylcholine response 100%; activation, % at 3 µM;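 active = activation above the run mean over all test wells plus 3 SD, cut at about 32% in these data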;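 note: peak over basal fluorescence ratio per well then scaled between controls; 0% = DMSO wells and 100% = acetylcholine at EC100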
CHRM4 PAM – potentiates acetylcholine response at human M4 receptor | CHO-K1 hM4/Gqi5, Fluo-8 calcium fluorescence, ACh EC20; 0% = ACh EC20, 100% = maximal ACh | activation, % at 3 µM | actives 0.4% (n = 360,000);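 active = activation above its plate's cutoff, the mean activation of sample wells plus 3 SD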
M5 antag – CHRM5 antagonism in calcium assay | P08912 | CHO-hM5 cells, Fluo-8 calcium fluorescence, ACh EC80 | inhibition, % at 3 µM | actives 0.59% (n = 360,000) | AID 624040;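 active = inhibition above a per-plate cutoff, the mean of that plate's test compounds plus 3 SD, cut at about 27% in these data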;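 note: 0% = acetylcholine EC80 with DMSO and 100% = DMSO without agonist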
The depositor's hits bear a star; ! = repeats disagree. A selection: hits, their analogues and other compounds. The true share with any hit is near 1.8%.

SMILES	CHRM5 agonist	M5 PAM	M4 antag	M4 ag	CHRM4 PAM	M5 antag
CC(C)NC(=O)Cn1cc(C(=O)c2ccccc2F)c2ccccc21	3.8	4.5	1.0	0.5	26.7*	-9.6
CC[N+](C)(CC)CCCOC(=O)C(O)(c1ccccc1)C1CCCCC1 (configuration not stated)	-10.5	-33.4	98.5*	1.2	-23.9	98.2*
C[n+]1c(-c2ccccc2)cc(CCCCc2cc(-c3ccccc3)[n+](C)c(-c3ccccc3)c2)cc1-c1ccccc1	-16.3	-22.9	46.5*	0.5	-21.1	19.8
COC(=O)C1=C(C(=O)OC)SC2(S1)C(C(=O)OC)=C(C(=O)OC)Sc1c2ssc1=O	8.2	-7.0	19.3	3.2	4.6	3.1
c1ccc(C(c2ccccc2)c2ccncc2)cc1	-10.9	-37.8	42.1*	4.7	-15.6	37.2*
CCN1CCN(c2nc3c(c(=O)[nH]2)CCCC3)CC1	1.7	7.1	-1.3	-0.1	25.9*	-6.8
OC(c1cccc(Cl)c1)(c1cccc(Cl)c1)C1CN2CCC1CC2 (configuration not stated)	-5.1	-21.7	94.2*	22.0	-23.5	99.4*
O=S(=O)(NC1CN2CCC1CC2)c1ccc(Cl)cc1 (configuration not stated)	-7.2	-2.7	0.9	0.6	0.2	17.0
Cc1ccc2c(c1)N(C(=O)CCC(=O)N1CCC3(CC1)OCCO3)CCO2	-2.7	-3.9	-7.0	1.2	-2.0	9.8
COc1cccc(C(c2nnnn2C(C)(C)C)N2CCC3(CC2)C(=O)NCN3c2ccccc2)c1OC (configuration not stated)	8.2	-8.2	-8.4	17.8	-2.9	6.6
CCOC(=O)c1ccc(NC(=O)N2CC3CC(C2)c2cccc(=O)n2C3)cc1 (configuration not stated)	-2.3	2.0	3.1	0.9	-2.8	5.2
C[N+]12CCC(CC1)C(C(O)(c1ccccc1)c1cccs1)C2 (configuration not stated)	-6.5	-15.6	94.3*	0.8	-33.3	93.7*
COc1ccc(Br)cc1CN1CCN(CCO)CC1	-3.8	5.4	5.1	1.0	8.2	-1.9
NC(Cc1ccc(Cl)cc1)c1csc(Nc2ncccn2)n1 (configuration not stated)	4.1	0.1	96.3*	1.9	-13.6	0.2
O=c1[nH]c(=O)n(Cc2ccc(F)cc2)c(O)c1C=NCC1CCCO1 (configuration not stated)	0.1	37.8*	-10.2	1.1	5.6	-17.6
O=C(CF)NC(NC(=S)Nc1ccccc1O)C(Cl)(Cl)Cl (configuration not stated)	-0.2	4.2	-12.0	1.4	20.1*	6.5
COc1cc(C(=O)OC2C[C@H]3CC[C@@H](C2)N3)ccc1O (some centres not stated)	-8.3	-7.7	38.2*	0.5	-15.6	2.4
O=C(NC1CCCCC1)N1Cc2cc(-c3cccc(F)c3)ccc2-n2nncc2C1	-0.4	-1.6	-5.0	-0.7	3.1	5.2
CCCNC(=O)c1c(N)n(Cc2ccc3c(c2)OCO3)c2nc3ccccc3nc12	4.0	6.9	3.2	0.5	-2.6	-7.4
